High-throughput results (PubChem BioAssay)
PTEN del growth – suppresses growth of cells with PTEN deletion; HCT116 PTEN-null viability, CellTiter-Glo, 60 h; active compounds read low; viability, % at 10 µM; 140,000 tested, 1.2% active;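 active = viability at or below a set limit, 4 SD under the median of all tested compounds, cut at about 3.7% in these data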;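 also: PTEN knockout HCT116 line with beta catenin targeted HCT116 as companion control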
HCT116 bCat-KO – beta-catenin-lacking colon tumor cell growth suppression. HCT116 beta-catenin knockout viability, CellTiter-Glo, 60 h; active compounds read low. viability, % at 10 µM. 140,000 tested, 1.5% active;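 active = viability at or under a set limit, the compound median less 4 SD, cut at about 6% in these data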
HUVEC inhibit – blocks proliferation of human endothelial cells. HUVEC proliferation, CellTiter-Glo luminescence, 72 h; active compounds read low. viability, % at 10 µM (by protocol). 86,000 tested, 1.1% active;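 active = viability at or below 30%; inactive = viability above 30%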
H69AR growth 86K – blocks growth of human H69AR lung tumor cells; viability, % at 10 µM; AID 598; 85,000 tested, 6% active; H69AR lung tumor viability, ATP luminescence, 72 h; active compounds read low;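 active = viability at or below 40%; inactive = viability above 40%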;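 also: multidrug resistant small cell line overexpressing MRP-1 efflux transporter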
Lung fibro prol – blocks proliferation of human lung fibroblasts; viability, % at 10 µM; LL 47 human lung fibroblast viability, ATP luminescence; active compounds read low; 85,000 tested, 1.1% active;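 active = viability at or below 50% in the single dose screen; inactive = viability above 50%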;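 also: compound exposure lasted 72 h before the ATP readout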
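Assay system: human lung fibroblast line LL 47, low passage. Input: 1,150 fibroblasts seeded per well. Times: overnight cell rest, 72 h compound treatment at 37 °C. Evaluation: % viability of median cell-only signal. Technique: luminescent ATP detection, CellTiter-Glo. Control set: cell-only wells, no compound.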
Hits are given with their value. Only a selection was taken, and hits are over-represented in it overall.

For O=C(CSc1nc2ncc(Br)cc2[nH]1)Nc1ccc2c(c1)OCO2 the results were PTEN del growth inactive, HCT116 bCat-KO inactive, HUVEC inhibit inactive, H69AR growth 86K 2.5 and Lung fibro prol inactive.
Screening C/C(=N/NC(=O)CNC(=O)c1ccccn1)c1ccccc1 returned PTEN del growth inactive and HCT116 bCat-KO inactive.
For CC1=NN(c2ccccc2)C(=O)/C1=C/C=C/c1ccccc1 the results were PTEN del growth 3.2 and HCT116 bCat-KO 3.4.
Cc1ccc(S(=O)(=O)N2CCC(=O)N(CCOCc3ccc(F)cc3)CC2)cc1 was read as PTEN del growth inactive and HCT116 bCat-KO inactive.
For CCC(=O)Nc1cccc(NC(=O)c2cccc([N+](=O)[O-])c2)c1 the results were PTEN del growth inactive and HCT116 bCat-KO inactive.
`CC1=C(C)C(=O)NC(Nc2nc(C)c3cc(C)cc(C)c3n2)N1` (stereo not drawn) gave HUVEC inhibit 24, H69AR growth 86K 24 and Lung fibro prol 14.
For COc1ccc(C(=O)OC(C)C(=O)Nc2cc(C(F)(F)F)ccc2Cl)c(OC)c1OC (stereo not drawn) the results were PTEN del growth inactive and HCT116 bCat-KO inactive.
For COc1ccc2[nH]c3c(N4CCC(O)(c5cccc(C(F)(F)F)c5)CC4)ncnc3c2c1 the results were PTEN del growth inactive and HCT116 bCat-KO 4.5.
O=C(Nc1ccccc1-c1ccccc1NC(=O)c1ccco1)c1ccco1 was read as PTEN del growth inactive, HCT116 bCat-KO inactive, HUVEC inhibit inactive, H69AR growth 86K 40 and Lung fibro prol inactive.
COc1cc(C2=NOC(C(=O)NCc3ccc(F)cc3)C2)cc(OC)c1OC (stereo not drawn) was read as PTEN del growth inactive and HCT116 bCat-KO inactive.
Screening CCCN1C(=O)C(Cc2nc3ccccc3c(=O)n2C)c2ccccc21 (stereo not drawn) returned PTEN del growth inactive, HCT116 bCat-KO inactive, HUVEC inhibit inactive, H69AR growth 86K 33.4 and Lung fibro prol inactive.
CCc1ccc2c(c1)C1(NN=C(c3ccc(C)cc3)S1)C(=O)N2 (stereo not drawn) was read as PTEN del growth 1.7, HCT116 bCat-KO 1.4, HUVEC inhibit 9.8, H69AR growth 86K 2.3 and Lung fibro prol 47.
`Cc1cc(C)n(-c2nc3c(c(=O)n(Cc4ccc(Cl)c(Cl)c4)c(=O)n3C)n2C)n1` gave HUVEC inhibit inactive, H69AR growth 86K 38 and Lung fibro prol inactive.
`CC(=O)c1c(C)[nH]c(C(=O)CSc2nnc(-c3ccco3)n2Cc2ccccc2)c1C` gave PTEN del growth inactive, HCT116 bCat-KO inactive, HUVEC inhibit inactive, H69AR growth 86K 39 and Lung fibro prol inactive.
For COc1ccc(/C=C/c2cc(-c3ccc(C)cc3)o[n+]2C)cc1 the results were PTEN del growth 1.5 and HCT116 bCat-KO 1.2.
Screening Cc1ccc(-n2nc3ccc(NC(=O)c4ccc5c(c4)OCO5)cc3n2)cc1 returned PTEN del growth inactive, HCT116 bCat-KO inactive, HUVEC inhibit inactive, H69AR growth 86K inactive and Lung fibro prol inactive.
Cc1cc(Nc2cccc(F)c2)nc(NCc2ccccc2)n1 was read as PTEN del growth 1.4 and HCT116 bCat-KO 2.9.
`COc1ccc(CN2CCn3ncc(C(=O)Nc4cc(C)cc(C)c4)c3C2=O)cc1` gave PTEN del growth inactive, HCT116 bCat-KO inactive, HUVEC inhibit 10, H69AR growth 86K inactive and Lung fibro prol inactive.
For Cc1cc(C)c2oc(-c3cccc(NC(=O)c4ccc(F)cc4)c3)nc2c1 the results were PTEN del growth inactive, HCT116 bCat-KO inactive, HUVEC inhibit inactive, H69AR growth 86K 17 and Lung fibro prol inactive.
`Oc1ccc(-c2n[nH]c(=S)n2-c2ccc3c(c2)OCCO3)cc1` gave PTEN del growth inactive and HCT116 bCat-KO inactive.
COc1ccc(OC)c(C2=NOC(C(=O)NCc3ccco3)C2)c1 (stereo not drawn) was read as PTEN del growth inactive, HCT116 bCat-KO inactive, HUVEC inhibit inactive, H69AR growth 86K 33 and Lung fibro prol inactive.
`COc1ccc(-n2c(=O)c3c4c(sc3n3c(C)nnc23)CC(C)CC4)cc1` (stereo not drawn) gave HUVEC inhibit inactive, H69AR growth 86K inactive and Lung fibro prol inactive.
For CN(C)C=Nc1ncc2c3ccccc3n(CCN(C)C)c2c1C#N the results were PTEN del growth inactive, HCT116 bCat-KO inactive, HUVEC inhibit inactive, H69AR growth 86K inactive and Lung fibro prol inactive.
Screening O=C(O)c1ccc(NC(=S)Nc2ccccc2)cc1 returned PTEN del growth inactive and HCT116 bCat-KO inactive.
For CC(C)Oc1ccccc1C1CC(=O)Nc2cc3c(cc21)OCCO3 (stereo not drawn) the results were PTEN del growth inactive, HCT116 bCat-KO inactive, HUVEC inhibit inactive, H69AR growth 86K 27 and Lung fibro prol inactive.
COc1ccc(C2C(C(=O)OCC3CCCO3)=C(C)NC3=C2C(=O)CC(c2ccco2)C3)cc1O (stereo not drawn) was read as PTEN del growth inactive, HCT116 bCat-KO inactive, HUVEC inhibit inactive, H69AR growth 86K inactive and Lung fibro prol inactive.
Screening CCOC(=O)Cc1csc(NC(=O)NC2(C(F)(F)F)Oc3ccccc3O2)n1 returned PTEN del growth inactive, HCT116 bCat-KO inactive, HUVEC inhibit inactive, H69AR growth 86K 17 and Lung fibro prol inactive.
`CCc1nc2c(cnn2-c2ccc(Cl)cc2)c(=O)n1-c1ccc2c(c1)OCCO2` gave PTEN del growth inactive, HCT116 bCat-KO 3.3, HUVEC inhibit inactive, H69AR growth 86K inactive and Lung fibro prol inactive.
For CC(C)N1CCC2(CC1)N=C(c1ccc3c(c1)OCO3)CC(c1cc(Cl)ccc1O)N2 (stereo not drawn) the results were PTEN del growth 2.9, HCT116 bCat-KO 2.5, HUVEC inhibit 30, H69AR growth 86K 1.5 and Lung fibro prol 5.9.
Screening CCCCOC(=O)N/N=C/C=C/c1ccccc1 returned PTEN del growth inactive and HCT116 bCat-KO inactive.
For Cc1cc[n+](-c2nc([O-])n(-c3ccccc3)c2C=O)cc1 the results were HUVEC inhibit inactive, H69AR growth 86K inactive and Lung fibro prol inactive.
For CCOC(=O)C1=C(O)/C(=C\c2ccc(CNC(=O)C(=O)Nc3ccccc3)o2)N=C1C the results were PTEN del growth inactive, HCT116 bCat-KO inactive, HUVEC inhibit inactive, H69AR growth 86K 36 and Lung fibro prol inactive.
COc1ccccc1-c1cc(C(F)(F)F)nc(S(=O)(=O)CCCC(=O)N2CCOCC2)n1 was read as PTEN del growth 1.1, HCT116 bCat-KO 1.3, HUVEC inhibit inactive, H69AR growth 86K 0.3 and Lung fibro prol 3.2.
For COC(=O)C1=C(C)N(Cc2ccco2)C(=O)N[C@@H]1c1cccc(C(F)(F)F)c1 the results were PTEN del growth 0.7 and HCT116 bCat-KO 0.7.
CCOC(=O)c1ccc(Nc2cc(C)nc(C)c2C(=O)OCC)cc1 was read as PTEN del growth inactive, HCT116 bCat-KO inactive, HUVEC inhibit inactive, H69AR growth 86K inactive and Lung fibro prol inactive.
For O=C(c1cccc(Br)c1)c1cn(-c2ccccc2)nc1C(=O)c1ccccc1 the results were PTEN del growth inactive and HCT116 bCat-KO inactive.
CC1CN(c2nc3c(c(=O)n(Cc4ccc(Cl)c(Cl)c4)c(=O)n3C)n2C)CC(C)O1 (stereo not drawn) was read as PTEN del growth inactive, HCT116 bCat-KO inactive, HUVEC inhibit inactive, H69AR growth 86K inactive and Lung fibro prol inactive.
